GRK2 inh – blocks RNA aptamer binding to human GRK2 | P25098 | bead flow cytometry, FAM-aptamer displacement from GRK2 | inhibition of aptamer binding, % at 10 µM | 330,000 tested, 0.59% active;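 active means inhibition of aptamer binding above 40%, roughly 3 SD of noise, on plates passing a quality check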;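 further: median bead fluorescence of bound FAM aptamer so fluorescent compounds give negative values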
LMPTP inh – blocks human LMPTP phosphatase. 360,000 tested, 0.22% active. recombinant LMPTP-A, OMFP fluorogenic substrate, fluorescence intensity. inhibition, % at 20 µM. P24666;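 active means compounds that cut the enzyme signal by at least half of the control window in the single-dose screen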;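 further: plate controls were DMSO wells with enzyme plus substrate for no effect and substrate without enzyme for full effect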
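test system = LMPTP-A | amount = 0.625 nM LMPTP-A final | reagent = fluorogenic phosphatase substrate OMFP at 400 µM final | incubation = 50 min at room temperature | benchmarks = no-enzyme low control, uninhibited high control | medium = Bis-Tris pH 6.0, DTT, detergent | signal = fluorescence intensity of OMFP turnover product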
DNMT1 block – DNMT1 (human) enzyme inhibition; P26358; DNMT1 molecular beacon, Hinp1I cleavage, fluorescence; inhibition (reported as % activation of signal), % at 10 µM; 360,000 tested, 0.83% active; AID 588458; in the data active means inhibition above about 50%
SUMO1 PPI mod – SUMO1-SIM interaction modulation. inhibition, % at 20 µM. P63165. 360,000 tested, 0.33% active. SUMO1 binding to a labelled peptide, TR-FRET, 1 h; in the data active means inhibition above about 37%
Scp1 inh – blocks human Scp-1 phosphatase activity | inhibition, % at 20 µM | Recombinant Scp1, phosphopeptide, malachite green phosphate absorbance | AID 493091 | Q9GZU7 | 340,000 tested, 0.88% active;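 active means inhibition above about 50% at 20 µM, limit read from the data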;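 further: plate controls were DMSO wells with enzyme for no effect and wells lacking enzyme for full effect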
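assay system = SCP-1 phosphatase catalytic domain, residues 76-261 | buffer or medium = 50 mM Tris acetate pH 5.5, 0.005% Tween-20, 10 mM MgCl2 | incubation = enzyme reaction 45 min at room temperature, colour 5 min, stabilisation 30 min | signal = Phosphate-binding colour reagent, absorbance read at 630 nm | measure = % inhibition at 20 µM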
STEP block – inhibitors of human striatal-enriched phosphatase STEP; inhibition, % at 20 µM; 360,000 tested, 0.25% active; P54829; recombinant STEP, OMFP fluorogenic substrate, fluorescence;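 active means inhibition at 20 µM, scaled per plate between control wells, above about 37%, limit read from the data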;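 further: 0% = DMSO with enzyme and substrate and 100% = substrate only without enzyme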
Target sequence (P54829 whole entry, looked up): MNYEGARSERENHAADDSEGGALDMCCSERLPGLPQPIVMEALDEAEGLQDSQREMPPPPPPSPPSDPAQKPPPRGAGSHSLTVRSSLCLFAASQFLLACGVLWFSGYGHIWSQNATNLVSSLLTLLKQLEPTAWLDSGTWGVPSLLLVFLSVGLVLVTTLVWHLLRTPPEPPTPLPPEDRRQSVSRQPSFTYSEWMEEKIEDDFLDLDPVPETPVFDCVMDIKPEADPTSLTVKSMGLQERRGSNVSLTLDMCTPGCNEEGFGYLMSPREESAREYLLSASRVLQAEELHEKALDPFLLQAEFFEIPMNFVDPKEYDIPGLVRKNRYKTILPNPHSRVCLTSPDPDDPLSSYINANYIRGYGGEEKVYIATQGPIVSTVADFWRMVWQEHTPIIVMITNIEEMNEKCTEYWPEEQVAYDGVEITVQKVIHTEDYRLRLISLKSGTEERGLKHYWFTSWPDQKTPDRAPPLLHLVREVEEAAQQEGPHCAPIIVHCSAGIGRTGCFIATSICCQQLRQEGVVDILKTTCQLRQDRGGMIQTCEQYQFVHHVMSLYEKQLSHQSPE
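Assay system: isolated STEP enzyme. Buffer or medium: pH 6.0 Bis-Tris with DTT and Tween 20. Also added: fluorogenic phosphatase substrate OMFP at 25 µM final. Dosing: 20 µM, 1% DMSO. Timing: 20 min reaction, room temperature, in the dark. Measured by: fluorescence intensity, excitation 480 nm, emission 540 nm. Evaluation: normalized % inhibition.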
DNMT1 confirm – DNMT1 inhibition confirmation, single concentration; 2,300 tested, 8% active; inhibition, % at 10 µM; DNMT1 molecular beacon HinP1I cleavage, fluorescence; shares compounds with DNMT1 block; AID 602385;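 active means average inhibition of at least 30% in the single-concentration confirmation test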
DNMT1 interf – counter-screen for DNMT1 inhibitors: spectral interference; shares compounds with DNMT1 block; activation (fluorescence interference), % at 10 µM; DNMT1 molecular beacon spectral interference counterscreen, fluorescence 485/520; 2,300 tested, 1% active;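 active means activation of at least 30% at 10 µM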;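 further: DNMT1 catalytic domain with a HinP1I cleavage step and a FAM/dabcyl DNA beacon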
The depositor's hits bear a star; · = not tested or not shown. A selection: hits, their analogues and other compounds. The true share with any hit is near 2.1%.

SMILES	GRK2 inh	LMPTP inh	DNMT1 block	SUMO1 PPI mod	Scp1 inh	STEP block	DNMT1 confirm	DNMT1 interf
N#Cc1c2nc3ccccc3nc2n2cc(NC(=O)c3ccc(F)cc3)ccc12	·	45.3	103.1*	22.7	12.3	16.0	3.2	-6.4
CC1C(c2ccc3c(c2)OCO3)c2cc3c(cc2OC1N1CCOCC1)OCO3 (stereo not drawn)	·	1.3	-2.2	-0.8	-4.7	0.9	·	·
Cc1cc(N2C(=O)C3CCC(c4ccccc4)CC3C2=O)no1 (stereo not drawn)	0.0	-0.9	6.9	-0.6	-7.3	3.2	·	·
NC(=O)CC(NC(=O)c1cccc(Br)c1)c1ccc(N2CCN(c3ccccn3)CC2)c([N+](=O)[O-])c1 (stereo not drawn)	0.0	0.8	102.6*	-12.1	-6.5	-1.7	5.0	8.9
CCOc1ccc(CCNc2nc3ccccc3n3cnnc23)cc1OCC	0.0	4.1	1.9	-0.2	4.5	-0.5	·	·
C[C@H](NC(=O)c1ccco1)C(=O)Nc1nc(-c2ccccn2)cs1	·	-2.0	77.0*	10.4	-10.4	0.6	7.5	4.3
CN(C)NC1=CC(=[N+]2CCCC2)CC(C)(C)C1	0.0	-0.9	1.6	-2.0	-3.0	-0.8	·	·
Cc1ccc(-c2nc3cccnc3o2)cc1NC(=O)COc1ccc(Cl)cc1C	0.0	1.8	73.2*	18.9	2.8	5.4	1.7	-7.1
Nc1nnc(-c2ccco2)s1	0.0	-0.8	0.4	-1.8	-12.2	-0.7	·	·
CSc1nc(Sc2cccc(Cl)c2)c2ccccc2n1	0.0	0.8	86.8*	2.1	2.6	1.8	6.6	4.1
COc1ccccc1NC(=O)C(C)OC(=O)CCSc1ccc(F)cc1 (stereo not drawn)	2.0	1.4	1.3	1.7	-7.6	2.2	·	·
O=C1OC(c2cccs2)=N/C1=C/c1ccc(-c2cccc(C(=O)O)c2)o1	·	0.5	85.1*	30.2	65.0*	15.7	13.3	-1.3
O=c1[nH]c(Nc2ccccn2)cc2ccccc12	1.0	3.7	30.4	8.6	-3.8	2.9	·	·
COc1ccc(C(=O)NCC(=O)OCC(=O)c2ccccc2Br)cc1OC	·	-1.2	-1.1	3.5	·	0.4	·	·
Cc1nn(Cc2ccc(Cl)cc2)c(C)c1NC(=O)CSc1nc2c(c(C(F)(F)F)n1)CCc1ccccc1-2	0.0	2.2	51.3*	0.0	6.0	17.9	-0.5	-0.3
O=C1NC(c2cccs2)Nc2ccccc21 (stereo not drawn)	1.0	-0.5	64.1*	-4.6	-11.9	-3.5	2.1	-0.2
CCCCn1c(SCc2ccc(C(=O)OC)o2)nc2cc(S(N)(=O)=O)ccc21	2.0	-0.5	0.6	-4.4	1.5	0.7	·	·
O=C(Cc1c(F)cccc1Cl)NNC(=S)Nc1ccc(S(=O)(=O)Nc2ncccn2)cc1	34.0	1.5	4.2	1.4	-2.0	3.7	·	·
CC(C)CN(CC(C)C)C(=S)Nc1ccc(Cl)cc1	3.0	-0.4	7.0	-1.3	3.5	3.5	·	·
Cc1ccc(-c2cc(-c3ccccc3O)nc(N/N=C/c3cccnc3)n2)cc1	0.0	2.1	51.7*	3.7	-3.0	1.8	-0.7	-4.0
O=C(Nc1cccc(-c2csc(Nc3ccccc3)n2)c1)c1ccccc1	2.0	5.7	-36.3	2.0	6.1	-1.2	·	·
COc1cc(/C=N/NC(=O)c2ccncc2)ccc1OCC(=O)Nc1cccc([N+](=O)[O-])c1	0.0	3.4	-16.6	35.3	-6.4	1.2	·	·
NC(=O)CCN1CCN(C(=O)c2ccc3nc(Cc4cccc(Cl)c4)oc3c2)CC1	3.0	-0.2	-0.1	-2.3	-7.3	0.1	·	·
O=C1CC(c2ccco2)CC(O)=C1C=Nc1cc(Cl)ccc1O (stereo not drawn)	6.0	9.0	89.1*	21.5	72.5*	3.6	3.0	-1.7
COC(=O)c1ccc(N2CCS(=O)(=O)CC2)cc1	0.0	0.1	58.7*	2.6	6.6	-4.9	1.7	3.5
